The nature of data set [1]: Cytotoxicity against African green monkey Vero cells assessed as cell viability after 48 hrs by Alamar Blue assay. The data set is classed as cell-based. Conditions: chlorocebus sabaeus.
Data set [2] addresses T1, Albumin (Homo sapiens, UniProt P02768). Kind of data set: Binding affinity to human serum albumin with excitation at 285 nm after 30 mins by fluorescence spectrophotometric analysis. The data set is classed as ADME.
The test system of data set [3] is Human alphaherpesvirus 2. The experiment in a line: Antiviral activity against HSV-2 186 infected in African green monkey Vero cells assessed as inhibition of viral yield after 48 hrs by crystal violet staining. In kind it is functional, cell-based, strain 186. In a few lines: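 Viral replication yield reduction assay against HSV-2 strain 186 over a range of drug concentrations. Viral titer was averaged from quadruplicate samples at each concentration, and IC50 was calculated from the titers. Compounds were tested in two separate experiments.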

A short description of data set [4]: Selectivity index, ratio of CC50 for African green monkey Vero cells to IC50 for HSV-2 186. The data set is classed as functional.
For data set [5], the target named is T1, Albumin. The experiment in a line: Binding affinity to human serum albumin with excitation at 295 nm after 30 mins by fluorescence spectrophotometric analysis. In kind it is ADME.
A short description of data set [6]: Selectivity index, ratio of CC50 for African green monkey Vero cells to IC50 for HSV-1 7401H. The data set is classed as functional.
Data set [7] concerns Human alphaherpesvirus 1. The experiment in a line: Antiviral activity against HSV-1 7401H infected in African green monkey Vero cells after 2 to 3 days by plaque reduction assay. Conditions: Human alphaherpesvirus 1, 7401H.
Data set [8] in a line: Cytotoxicity against African green monkey Vero cells assessed as cell viability after 2 days by trypan blue exclusion assay. The data set is classed as cell-based. Conditions: chlorocebus sabaeus.
Data set [9] deals with Human immunodeficiency virus type 1 reverse transcriptase (Human immunodeficiency virus 1) (UniProt Q72547). Kind of data set: Inhibition of HIV-1 reverse transcriptase in human Jurkat cells assessed as ratio MTT activity to reverse transcriptase activity with compound/reverse transcriptase activity with DMSO at 5 ug/ml after 72 hrs. The data set is classed as cell-based. A digest of the protocol:
(§1)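 Jurkat cells infected with HIV-1 in the presence of compound, with DMSO as solvent control. Viability was read by MTT assay and HIV replication by reverse transcriptase activity assay. The value is the ratio MTT activity/(RT activity with compound/RT activity in DMSO).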

Data set [10] has the same target. Kind of data set: Inhibition of HIV-1 reverse transcriptase at 37.5 to 150 ug/ml by Roche colorimetric assay.
Data set [11] shares this target. Kind of data set: Inhibition of HIV-1 reverse transcriptase in human Jurkat cells assessed as ratio MTT activity to reverse transcriptase activity with compound/reverse transcriptase activity with DMSO at 1 ug/ml after 72 hrs. The data set is classed as cell-based. A digest of the protocol: as §1
The nature of data set [12]: Cytotoxicity against African green monkey Vero cells assessed as cell viability after 3 days by MTT assay. The data set is classed as cell-based. Conditions: chlorocebus sabaeus. For orientation: Tetrazolium assays rely on reduction of a dye to a coloured formazan, in cell work by metabolically active cells.
A short description of data set [13]: Selectivity index, ratio of CC50 for African green monkey Vero cells to IC50 for HSV-1 15578. The data set is classed as functional.
The test system of data set [14] is Human alphaherpesvirus 1. Kind of data set: Antiviral activity against HSV-1 15578 infected in African green monkey Vero cells assessed as reduction of virus-induced cytopathic effect after 4 to 6 days by light microscopic analysis. The data set is classed as functional, organism-based. Conditions: Human alphaherpesvirus 1, 15578, Vero.
Data set [15] is described as follows: Solubility of the compound in water at room temperature. In kind it is physicochemical.
In data set [16] the test system is Human alphaherpesvirus 1. The experiment in a line: Antiviral activity against HSV-1 KOS infected in African green monkey RC-37 cells assessed as inhibition of viral replication incubated with virus for 1 hr followed by viral adsorbtion to cells for 1 hr measured after 3 days by plaque reduction assay. In kind it is functional, organism-based. Conditions: Human alphaherpesvirus 1, KOS. In general terms: Plaque reduction counts the foci of infection that form in a cell layer.

Data set [17] is described as follows: Selectivity index, ratio of CC50 for African green monkey RC-37 cells to IC50 for HSV-1 KOS. The data set is classed as functional.
Data set [18] is described as follows: Cytotoxicity against African green monkey RC-37 cells assessed as cell viability after 3 days by neutral red uptake assay. The data set is classed as cell-based. Conditions: chlorocebus aethiops.
Data set [19] has as its target T1, Albumin. The experiment in a line: Binding affinity to human serum albumin with excitation at 285 nm assessed as association constant by fluorescence emission spectroscopic analysis. Conditions: isolated protein, 0.285 µM. In kind it is ADME.
For data set [20], the target named is T1, Albumin. The experiment in a line: Binding affinity to human serum albumin with excitation at 285 nm by fluorescence emission spectroscopic analysis. The data set is classed as ADME. A digest of the protocol: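 Human serum albumin was titrated by fluorescence with the compound, using excitation at 285 nm. Kd was calculated from the titration spectra.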

The subject of data set [21] is Human alphaherpesvirus 1. The experiment in a line: Antiviral activity against HSV-1 15577 infected in African green monkey Vero cells assessed as reduction of virus-induced cytopathic effect after 4 to 6 days by light microscopic analysis. In kind it is functional, organism-based. Conditions: Human alphaherpesvirus 1, 15577, Vero. For orientation: Cytopathic effects are the visible damage that an infection or toxin causes in cultured cells.

Data set [22] concerns Human alphaherpesvirus 2. The experiment in a line: Antiviral activity against HSV-2 G infected in African green monkey Vero cells after 2 days by plaque reduction assay. Conditions: Human alphaherpesvirus 2, strain G, 48 h. In kind it is functional, organism-based.
Data set [23] relates to Human alphaherpesvirus 1. Kind of data set: Antiviral activity against HSV-1 F infected in African green monkey Vero cells after 2 days by plaque reduction assay. In kind it is functional, organism-based. Conditions: Human alphaherpesvirus 1, strain F, 48 h.
The nature of data set [24]: Selectivity index, ratio of CC50 for African green monkey Vero cells to IC50 for HSV-1 F. In kind it is functional.
The nature of data set [25]: Cytotoxicity against African green monkey Vero cells after 2 days by neutral red uptake assay. In kind it is cell-based. Conditions: chlorocebus sabaeus.
Data set [26] is described as follows: Selectivity index, ratio of CC50 for African green monkey Vero cells to IC50 for HSV-2 G. In kind it is functional.
[27] abbreviates: Human alphaherpesvirus 2, strain 186, Vero, 48 h.

Structures are written as SMILES. Converted amounts (≈) assume the structure as drawn. The source made the active and inactive calls. No cut-off for these calls is given here.

A word on the CC50: it is the concentration at which the toxic effect on the cells reaches its halfway point. As a reminder, the Kd is a measure of binding affinity in units of concentration. Usually IC50 stands for the midpoint of a concentration-inhibition curve. Usually solubility stands for the concentration that dissolves in the medium under given conditions.

T1 sequence (P02768 whole entry): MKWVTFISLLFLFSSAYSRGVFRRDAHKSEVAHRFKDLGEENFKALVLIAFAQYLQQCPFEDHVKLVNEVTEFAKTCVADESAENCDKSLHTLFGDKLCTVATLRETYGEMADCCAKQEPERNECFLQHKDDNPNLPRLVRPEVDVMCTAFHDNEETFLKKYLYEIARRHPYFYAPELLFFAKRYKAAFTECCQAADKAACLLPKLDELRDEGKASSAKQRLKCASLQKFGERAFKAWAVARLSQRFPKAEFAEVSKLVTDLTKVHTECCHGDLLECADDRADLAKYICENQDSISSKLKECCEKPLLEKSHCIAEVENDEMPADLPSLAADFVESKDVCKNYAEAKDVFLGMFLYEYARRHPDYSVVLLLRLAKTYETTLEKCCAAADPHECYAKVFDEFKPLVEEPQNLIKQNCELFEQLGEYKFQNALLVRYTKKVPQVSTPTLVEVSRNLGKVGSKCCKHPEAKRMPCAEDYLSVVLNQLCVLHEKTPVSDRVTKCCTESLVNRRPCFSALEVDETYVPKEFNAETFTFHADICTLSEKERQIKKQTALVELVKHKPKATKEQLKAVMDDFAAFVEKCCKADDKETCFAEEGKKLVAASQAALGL

`C=C(C)[C@@H]1CC[C@]2(C(=O)[O-])CC[C@]3(C)[C@H](CC[C@@H]4[C@@]5(C)CC[C@H](O)C(C)(C)[C@@H]5CC[C@]43C)[C@@H]12.CCCCCCCCCCCC[N+](C)(C)Cc1ccccc1`: the CC50 at 48 h in data set [1] came to 12 µM. Also, the Kd in data set [2] stood at 1.6 µM; in [5], 1.9 µM. The IC50 in data set [3] (setting [27]) turned out to be 7.2 µM. Moreover, the “Ratio CC50/IC50” value in data set [4] turned out to be 1.7.
Consider `C=C(C)[C@@H]1CC[C@]2(C(=O)O)CC[C@]3(C)[C@H](CC[C@@H]4[C@@]5(C)CCC(=O)C(C)(C)[C@@H]5CC[C@]43C)[C@@H]12` [BETUNOLIC ACID], for which the “Ratio CC50/IC50” value in [6] is listed as 6.2. This compound displayed an IC50 in [7] of 5.7 µM. Further, the CC50 at 48 h in data set [8] is 35.6 µM.
Consider `C=C(C)[C@@H]1CC[C@]2(C(=O)O)CC[C@]3(C)[C@H](CC[C@@H]4[C@@]5(C)CC[C@H](O)C(C)(C)[C@@H]5CC[C@]43C)[C@@H]12`, for which the Ratio was found to be 0.649 in data set [9] and 0.158 in [11]. In data set [10], the inhibition entry is “inactive”.
Take `C=C(C)[C@@H]1CC[C@]2(C(=O)O)CC[C@]3(C)[C@H](CC[C@@H]4[C@@]5(C)CC[C@@H](OS(=O)(=O)O)C(C)(C)[C@@H]5CC[C@]43C)[C@@H]12`: the CC50 at 72 h in [12] was found to be 228 µM. Also, the “Ratio CC50/IC50” value in data set [13] worked out at 5. The half-inhibitory concentration (IC50) in [14] is 45.7 µM.
For the compound `C=C(C)[C@@H]1CC[C@]2(C(=O)O)CC[C@]3(C)[C@H](CC[C@@H]4[C@@]5(C)CC[C@H](O)C(C)(C)[C@@H]5CC[C@]43C)[C@@H]12` [BETULINIC ACID], in data set [15], the concentration in solution (solubility) was 0.02 µg/mL (≈ 0.0438 µM). Also, the IC50 in [16] amounted to 0.7 µM; in data set [3] (setting [27]), 1.6 µM. Moreover, the values for the Kd in data set [2], in data set [5] and in data set [20] were 4.5 µM, 1.3 µM and 0.593 µM, respectively. In addition, the results for the “Ratio CC50/IC50” value in data set [17] and in [4] were 15.6 and over 62.5, respectively. The CC50 at 72 h in data set [18] amounted to 10.9 µM. In addition, the Ka in data set [19] was determined as 1.685 ×10⁶ /M.
Take `C=C(C)[C@@H]1CC[C@]2(C(=O)O)CC[C@]3(C)[C@H](CC[C@@H]4[C@@]5(C)CC[C@@H](O)[C@@](C)(C(=O)O)[C@@H]5CC[C@]43C)[C@@H]12`: the IC50 in data set [21] came out at 64.4 µM.
Consider `C=C(C)[C@@H]1CC[C@]2(C(=O)[O-])CC[C@]3(C)[C@H](CC[C@@H]4[C@@]5(C)CC[C@H](O)C(C)(C)[C@@H]5CC[C@]43C)[C@@H]12.C[N+](C)(C)CCO`, for which, in data set [1], the CC50 at 48 h was over 100 µM. For the same compound, the dissociation constant (Kd) was 3.9 µM in [2] and 4 µM in data set [5]. For the same compound, the IC50 in data set [3] (vero) was determined as 0.9 µM. The “Ratio CC50/IC50” value in [4] is reported as over 111.1.
Regarding `C=C(C)[C@@H]1CC[C@]2(CO)CC[C@]3(C)[C@H](CC[C@@H]4[C@@]5(C)CC[C@H](O)C(C)(C)[C@@H]5CC[C@]43C)[C@@H]12` [BETULIN], the figures for the IC50 in data set [22], in data set [23] and in [16] were 9.4 µM, 0.9 µM and 0.7 µM, respectively. The “Ratio CC50/IC50” value is 183 in [24], 71 in [17] and 17.6 in data set [26]. For the same compound, the CC50 at 72 h in data set [18] came to 49.7 µM. In data set [25], this compound registered a CC50 at 48 h of 165 µM.
In the case of `C=C(C)[C@@H]1CC[C@]2(C(=O)N[C@H](C)C(=O)[O-])CC[C@]3(C)[C@H](CC[C@@H]4[C@@]5(C)CC[C@H](O)C(C)(C)[C@@H]5CC[C@]43C)[C@@H]12.C[N+](C)(C)CCO`, in data set [1], the CC50 at 48 h is over 100 µM. Moreover, the Kd was 47 µM in [2] and 37 µM in data set [5]. Further, in [3] (setting [27]), the IC50 turned out to be 0.6 µM. Also, the “Ratio CC50/IC50” value in [4] is reported as over 166.7.
As to `C=C(C)[C@@H]1CC[C@]2(C(=O)N[C@H](C)C(=O)[O-])CC[C@]3(C)[C@H](CC[C@@H]4[C@@]5(C)CC[C@H](O)C(C)(C)[C@@H]5CC[C@]43C)[C@@H]12.CCCCCCCCCCCC[N+](C)(C)Cc1ccccc1`, the CC50 at 48 h in data set [1] worked out at 10.5 µM. Further, the Kd in data set [2] and in data set [5] was 19 µM in each case. Also, in [3] (setting [27]), the IC50 was 0.9 µM. Moreover, the “Ratio CC50/IC50” value in data set [4] came out at 11.6.
